In ChEMBL document CHEMBL5321232, “Synthesis and biological evaluation of dual MDM2/XIAP inhibitors based on the tetrahydroquinoline scaffold” (Eur J Med Chem, 2023):
Calls of active or inactive are those of the source.

Columns and labels:
[1] = biological target: E3 ubiquitin-protein ligase Mdm2 (Homo sapiens) (UniProt Q00987); experiment: Inhibition of MDM2 in human EU-1 cells assessed as increase in PUMA expression upto 1 uM incubated at 8 hrs by Western blot analysis; format: cell-based
Summary of the method: (§1)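 EU-1 cells were treated at the doses and times indicated; for caspase-3, caspase-9 and PARP, 1 μM over a time course. Cells were lysed for 30 min in NaCl/Tris pH 8.0/EDTA/NP-40 buffer with protease inhibitors. Equal protein was run on SDS-PAGE and transferred to nitrocellulose. Membranes were blocked in milk, incubated with primary antibodies for 3 h at room temperature and HRP secondary for 1 h, then developed by ECL.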

[2] = biological target: E3 ubiquitin-protein ligase XIAP (Homo sapiens) (UniProt P98170); experiment: Inhibition of XIAP in human EU-1 cells assessed as increase in PARP at 1 uM incubated upto 24 hrs by Western blot analysis; format: cell-based; summary of the method: as §1
CWR22R [3] = experiment: Antiproliferative activity against human 22Rv1 cells assessed as inhibition of cell growth incubated for 72 hrs by MTS assay; format: functional, cell-based; details: 22Rv1, 72 h
Summary of the method: (§2)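 Cells seeded at 3,000–8,000 per well according to growth rate and incubated overnight. They were then exposed to compounds over 3 nM–100 μM for 72 h, four replicates per concentration. MTS added, 1.5 h in the dark at 37 °C, absorbance read at 490 nm. IC50 normalized to untreated cells and fitted by nonlinear regression.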

CWR22R [4] = experiment: Antitumor activity against human 22Rv1 cells xenografted in NOD SCID mouse assessed as increase in cleaved PARP expression at 60 mg/kg, ip administered for 10 days by immunostaining analysis; format: functional, organism-based; details: time 10.0 day
Summary of the method: (§3)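 Tumors came from 22Rv1 xenografts in male NSG mice dosed i.p. daily for 10 days. Cryosections (10 μm) were fixed in 4% PFA and permeabilized with 0.25% Triton X-100, then blocked with 10% goat serum. Primary antibodies (1:200) against MDM2, cleaved caspase-3, cleaved PARP or CD31 were applied overnight at 4 °C, followed by fluorescent secondaries (1:1,000, 2 h) and a DAPI counterstain. Fluorescence intensity quantified as mean ± SEM.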

[5] = biological target: E3 ubiquitin-protein ligase Mdm2 (Homo sapiens) (UniProt Q00987); experiment: Inhibition of MDM2 in human 22Rv1 cells assessed as increase in p53 expression upto 10 uM incubated at 24 hrs by Western blot analysis; format: cell-based
Summary of the method: (§4)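 22Rv1 or A375 cells grown to 80% confluence were exposed for 24 h to 1, 5 or 10 μM compound in DMEM. AMG-232 control ran at 100 nM–1 μM. Cells were lysed in RIPA with protease/phosphatase inhibitors, and 30 μg protein was run on SDS-PAGE/PVDF. Membranes were blocked in 5% milk and probed overnight at 4 °C for p53, c-PARP, MDM2 and GAPDH. Bands detected by HRP/ECL.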

[6] = Toxicity in NOD SCID mouse assessed as body weight loss at 60 mg/kg, ip administered for 10 days and measured every 3 days; format: organism-based; details: in vivo, 240 h, time 10 day
Summary of the method: (§5)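 Male humanized NSG mice, 8–9 weeks old, were injected s.c. in the right dorsal flank with 2 million 22Rv1 cells in medium/Matrigel 1:1. After ~14 days (mean tumor ~100 mm3), mice were randomized, n=5/group. Dosing was 60 mg/kg i.p. daily for 10 days in 5% DMSO/65% PEG400/30% saline, or vehicle alone. Caliper volume (a×b2×0.5) and body weight were recorded every 3 days.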

CWR22R [7] = experiment: Antitumor activity against human 22Rv1 cells xenografted in NOD SCID mouse assessed as decrease in MDM2 expression at 60 mg/kg, ip administered for 10 days by immunostaining analysis; format: functional, organism-based; details: time 10.0 day; summary of the method: as §3
CWR22R [8] = experiment: Antitumor activity against human 22Rv1 cells xenografted in NOD SCID mouse at 60 mg/kg, ip administered for 10 days and measured every 3 days; format: functional, organism-based; details: time 10.0 day; summary of the method: as §5
[9] = biological target: E3 ubiquitin-protein ligase XIAP (Homo sapiens) (UniProt P98170); experiment: Inhibition of XIAP in human EU-1 cells assessed as increase in caspase3 at 1 uM incubated upto 24 hrs by Western blot analysis; format: cell-based; summary of the method: as §1
[10] = Antiproliferative activity against human EU-1 cells assessed as inhibition of cell growth incubated for 44 hrs by WST assay; format: functional, cell-based; details: EU-1, 44 h
Summary of the method: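 Pediatric ALL-derived EU-1 cells grown in RPMI 1640 with 10% FBS, 2 mmol/L L-glutamine and penicillin/streptomycin at 37 °C, 5% CO2. Compounds given at graded concentrations for 44 h. WST (25 μg/well) then added for a further 4 h. OD read at 450 nm against a 620 nm reference, with cell-free wells for background.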

[11] = biological target: E3 ubiquitin-protein ligase Mdm2 (Homo sapiens) (UniProt Q00987); experiment: Inhibition of MDM2 in human A-375 cells assessed as increase in p53 expression upto 10 uM incubated at 24 hrs by Western blot analysis; format: cell-based
Summary of the method: as §4, with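 “DMEM.” for “DMEM. AMG-232 control ran at 100 nM–1 μM.”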

A-375 [12] = experiment: Inhibition of colony formation in human A-375 cells assessed as reduction in number of clonogenic cells at 1 to 10 uM incubated for 10 days and subsequent media replacement with compound for every 3 days by crystal violet staining based microscopic analysis; format: functional, cell-based; details: dose 1-10 µM, time 10.0 day
Summary of the method: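 A375 cells in log phase were seeded at 250 per well and incubated 48 h. They were then treated with 1, 5 or 10 μM for 10 days, with medium ± compound changed every 3 days. Colonies were methanol-fixed, stained with 0.5% crystal violet and counted by microscopy. Colony area expressed versus vehicle (100%) as mean ± SEM of three biological replicates.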

EU-1 [13] = experiment: Downregulation of MDM2 expression in human EU-1 cells upto 1 uM by Western blot analysis; format: functional, cell-based; details: time 8.0 hrs, TDE = time-dependent effect; summary of the method: as §1
CWR22R [14] = experiment: Inhibition of colony formation in human 22Rv1 cells assessed as reduction in number of clonogenic cells incubated for 14 days and subsequent media replacement with compound for every 3 days by crystal violet staining based microscopic analysis; format: functional, cell-based; details: dose 1-10 µM, time 14.0 day
Summary of the method: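 22Rv1 cells in log phase were seeded at 2,000 per well and incubated 72 h. They were then treated with 1, 5 or 10 μM for 14 days, with medium ± compound renewed every 3 days. Colonies were fixed in cold methanol, stained with 0.5% crystal violet and counted microscopically. Run in triplicate; area expressed relative to vehicle (100%) as mean ± SEM of three biological replicates.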

[15] = biological target: E3 ubiquitin-protein ligase Mdm2 (Homo sapiens) (UniProt Q00987); experiment: Inhibition of MDM2 in human A-375 cells assessed as increase in PARP expression upto 10 uM incubated at 24 hrs by Western blot analysis; format: cell-based; summary of the method: as §4
CWR22R [16] = experiment: Antitumor activity against human 22Rv1 cells xenografted in NOD SCID mouse assessed as disruption of tumor vasculature at 60 mg/kg, ip administered for 10 days by immunostaining analysis; format: functional, organism-based; details: time 10.0 day; summary of the method: as §3
CWR22R [17] = experiment: Antitumor activity against human 22Rv1 cells xenografted in NOD SCID mouse assessed as increase in cleaved caspase3 expression at 60 mg/kg, ip administered for 10 days by immunostaining analysis; format: functional, organism-based; details: time 10.0 day; summary of the method: as §3
[18] = biological target: E3 ubiquitin-protein ligase Mdm2 (Homo sapiens) (UniProt Q00987); experiment: Inhibition of MDM2 in human EU-1 cells assessed as increase in p21 expression upto 1 uM incubated at 8 hrs by Western blot analysis; format: cell-based; summary of the method: as §1
[19] = biological target: E3 ubiquitin-protein ligase Mdm2 (Homo sapiens) (UniProt Q00987); experiment: Inhibition of MDM2 in human EU-1 cells assessed as increase in p53 expression upto 1 uM incubated at 8 hrs by Western blot analysis; format: cell-based; summary of the method: as §1
[20] = biological target: E3 ubiquitin-protein ligase XIAP (Homo sapiens) (UniProt P98170); experiment: Inhibition of XIAP in human EU-1 cells assessed as increase in caspase-9 at 1 uM incubated upto 24 hrs by Western blot analysis; format: cell-based; summary of the method: as §1
EU-1 [21] = experiment: Downregulation of MDM2 expression in human EU-1 cells incubated for 8 hrs by Western blot analysis; format: functional, cell-based; details: dose <= 1.0 µM; summary of the method: as §1
[22] = biological target: E3 ubiquitin-protein ligase Mdm2 (Homo sapiens) (UniProt Q00987); experiment: Inhibition of MDM2 in human 22Rv1 cells assessed as increase in PARP expression upto 10 uM incubated at 24 hrs by Western blot analysis; format: cell-based; summary of the method: as §4
MDA-MB-231 = experiment: Antiproliferative activity against human MDA-MB-231 cells assessed as inhibition of cell growth incubated for 72 hrs by MTS assay; format: functional, cell-based; details: MDA-MB-231, 72 h; summary of the method: as §2
A-375 [23] = experiment: Antiproliferative activity against human A-375 cells assessed as inhibition of cell growth incubated for 72 hrs by MTS assay; details: A-375, 72 h
CWR22R [24] = experiment: Antitumor activity against human 22Rv1 cells xenografted in NOD SCID mouse assessed as inhibition of tumor growth at 60 mg/kg, ip administered for 10 days and measured every 3 days; format: functional, organism-based; details: time 10.0 day; summary of the method: as §5

Sequence of E3 ubiquitin-protein ligase XIAP (Homo sapiens) (P98170 whole entry): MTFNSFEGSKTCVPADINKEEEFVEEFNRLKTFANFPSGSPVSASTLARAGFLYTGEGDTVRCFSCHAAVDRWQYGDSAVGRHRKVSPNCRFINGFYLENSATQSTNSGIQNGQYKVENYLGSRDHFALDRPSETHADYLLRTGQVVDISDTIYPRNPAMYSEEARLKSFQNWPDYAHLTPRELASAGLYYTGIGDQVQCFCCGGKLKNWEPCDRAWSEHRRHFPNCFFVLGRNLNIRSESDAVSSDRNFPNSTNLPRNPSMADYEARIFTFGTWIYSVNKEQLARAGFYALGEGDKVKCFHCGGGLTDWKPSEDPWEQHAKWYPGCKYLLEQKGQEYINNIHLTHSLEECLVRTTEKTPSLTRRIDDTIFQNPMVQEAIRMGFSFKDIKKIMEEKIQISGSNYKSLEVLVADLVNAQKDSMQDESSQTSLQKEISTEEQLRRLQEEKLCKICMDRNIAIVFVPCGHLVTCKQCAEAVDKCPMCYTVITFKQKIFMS
Sequence of E3 ubiquitin-protein ligase Mdm2 (Homo sapiens) (Q00987 whole entry, looked up): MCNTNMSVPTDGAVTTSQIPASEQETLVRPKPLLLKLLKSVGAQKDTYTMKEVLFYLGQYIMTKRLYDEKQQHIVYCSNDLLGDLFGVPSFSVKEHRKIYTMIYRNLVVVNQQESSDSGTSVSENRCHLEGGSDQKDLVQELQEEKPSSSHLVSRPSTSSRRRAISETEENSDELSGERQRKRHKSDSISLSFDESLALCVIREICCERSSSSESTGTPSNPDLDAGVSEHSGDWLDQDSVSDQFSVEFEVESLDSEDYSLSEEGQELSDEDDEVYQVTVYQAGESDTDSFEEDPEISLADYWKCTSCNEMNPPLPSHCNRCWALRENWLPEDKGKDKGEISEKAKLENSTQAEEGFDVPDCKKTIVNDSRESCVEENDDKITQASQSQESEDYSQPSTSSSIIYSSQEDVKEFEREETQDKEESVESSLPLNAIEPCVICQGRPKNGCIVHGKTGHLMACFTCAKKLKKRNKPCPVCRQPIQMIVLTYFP

CC(=O)c1cccc(NS(=O)(=O)c2ccc3c(c2)C2OCCC2C(c2ccc(C(=O)C(C)C)cc2)N3)c1 (stereo not given)
0.2 µM: IC50 [10]
Non-Toxic: Activity [6]
5.3 µM: IC50 (CWR22R [3])
1.5 µM: IC50 (MDA-MB-231)
1 µM: IC50 (A-375 [23])
active: inhibition [1] | inhibition [2] | Activity (CWR22R [4]) | inhibition [5] | Activity (CWR22R [7]) | Activity (CWR22R [8]) | inhibition [9] | inhibition [11] | inhibition (A-375 [12]) | Activity (EU-1 [13]) Tde | inhibition (CWR22R [14]) Dose-Dependent Effect | inhibition [15] | Activity (CWR22R [16]) | Activity (CWR22R [17]) | inhibition [18] | inhibition [19] | inhibition [20] | Activity (EU-1 [21]) Dose-Dependent Effect | inhibition [22] | Activity (CWR22R [24])
